According to ChEMBL document CHEMBL1938239, “Novel analgesic/anti-inflammatory agents: diarylpyrrole acetic esters endowed with nitric oxide releasing properties” (J Med Chem, 2011):
Active and inactive are the calls of the source. The rule behind the calls is not given here.

Tests used:
[1] = target: T1, Prostaglandin G/H synthase 1 (Mus musculus) (UniProt P22437); assay: Inhibition of COX-1-mediated PGE2 production in arachidonic acid-stimulated mouse J774 cells at 10 uM incubated for 15 mins prior to arachidonic acid-challenge by radioimmunoassay; assay type: cell-based
T1 sequence (whole entry): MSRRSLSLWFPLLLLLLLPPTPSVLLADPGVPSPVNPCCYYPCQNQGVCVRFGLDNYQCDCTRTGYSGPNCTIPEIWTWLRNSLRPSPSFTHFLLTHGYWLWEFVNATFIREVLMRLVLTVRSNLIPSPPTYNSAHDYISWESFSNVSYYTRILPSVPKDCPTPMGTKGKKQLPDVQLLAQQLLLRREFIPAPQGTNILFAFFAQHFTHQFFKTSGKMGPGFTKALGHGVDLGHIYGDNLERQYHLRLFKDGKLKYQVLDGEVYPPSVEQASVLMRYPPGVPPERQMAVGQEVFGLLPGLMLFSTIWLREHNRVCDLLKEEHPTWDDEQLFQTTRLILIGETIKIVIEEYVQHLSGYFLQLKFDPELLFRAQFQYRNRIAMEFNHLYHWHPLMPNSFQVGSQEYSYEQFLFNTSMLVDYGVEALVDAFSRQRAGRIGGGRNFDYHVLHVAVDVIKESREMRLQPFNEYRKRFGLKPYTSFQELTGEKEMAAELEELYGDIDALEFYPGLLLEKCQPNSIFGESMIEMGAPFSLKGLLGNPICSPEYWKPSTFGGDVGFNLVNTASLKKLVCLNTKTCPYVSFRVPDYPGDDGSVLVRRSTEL
Procedure, shortened: (§1)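 J774 murine macrophages grown in DMEM with 10% FBS and allowed to adhere for 2 h at 37 °C. Where inhibition exceeded 50%, 0.01–1 μM was also tested. Supernatant PGE2 was measured by RIA as % inhibition versus control, in triplicate wells over three experiments. IC50 came from a sigmoidal variable-slope fit.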

[2] = target: T2, Prostaglandin G/H synthase 1 (Mus musculus, UniProt P22437); assay: Inhibition of COX-1-mediated PGE2 production in arachidonic acid-stimulated mouse J774 cells incubated for 15 mins prior to arachidonic acid-challenge by radioimmunoassay; assay type: cell-based
T2 sequence (P22437 whole entry): T1 sequence (whole entry)
Procedure, shortened: as §1, with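 “2 h at 37 °C. Cells were pretreated with compound at 10 μM for 15 min, then given 15 μM arachidonic acid for 30 min at 37” for “2 h at 37”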

J774 = assay: Selectivity ratio of IC50 for COX1 in mouse J774 cells to IC50 for COX2 in mouse J774 cells; assay type: cell-based
Procedure, shortened: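 Ratio of J774 IC50s, COX-1 over COX-2. For COX-1, cells were pretreated with compound for 15 min, then given 15 μM arachidonic acid for 30 min at 37 °C. For COX-2, cells received E. coli LPS 10 μg/mL for 24 h with compound at 0.01–10 μM. PGE2 was measured by RIA in triplicate wells over three experiments. IC50 came from a sigmoidal fit.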

[3] = target: T3, Prostaglandin G/H synthase 2 (Mus musculus, UniProt Q05769); assay: Inhibition of COX-2-mediated PGE2 production in LPS-stimulated mouse J774 cells after 24 hrs by radioimmunoassay; assay type: cell-based
T3 sequence (Q05769 whole entry): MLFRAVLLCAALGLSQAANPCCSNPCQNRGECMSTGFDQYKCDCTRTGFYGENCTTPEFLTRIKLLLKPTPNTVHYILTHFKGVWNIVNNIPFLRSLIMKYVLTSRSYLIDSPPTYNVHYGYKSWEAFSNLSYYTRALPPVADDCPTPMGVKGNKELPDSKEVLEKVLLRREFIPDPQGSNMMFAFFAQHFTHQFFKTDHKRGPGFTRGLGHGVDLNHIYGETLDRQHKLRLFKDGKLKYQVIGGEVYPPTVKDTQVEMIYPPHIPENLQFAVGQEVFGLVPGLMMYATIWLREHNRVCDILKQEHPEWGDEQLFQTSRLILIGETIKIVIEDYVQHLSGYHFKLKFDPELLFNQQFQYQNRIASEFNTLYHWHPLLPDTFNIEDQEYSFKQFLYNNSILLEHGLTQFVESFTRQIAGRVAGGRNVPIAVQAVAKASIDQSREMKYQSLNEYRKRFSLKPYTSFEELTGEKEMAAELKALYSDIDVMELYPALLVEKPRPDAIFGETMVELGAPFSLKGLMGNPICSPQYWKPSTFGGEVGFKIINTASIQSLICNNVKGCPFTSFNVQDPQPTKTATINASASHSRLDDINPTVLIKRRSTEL

[4] = target: T4, Prostaglandin G/H synthase 2 (Mus musculus) (UniProt Q05769); assay: Inhibition of COX-2-mediated PGE2 production in LPS-stimulated mouse J774 cells at 0.001 uM after 24 hrs by radioimmunoassay; assay type: cell-based
T4 sequence (whole entry): T3 sequence (Q05769 whole entry)

[5] = target: T1, Prostaglandin G/H synthase 1 (Mus musculus); assay: Inhibition of COX-1-mediated PGE2 production in arachidonic acid-stimulated mouse J774 cells at 1 uM incubated for 15 mins prior to arachidonic acid-challenge by radioimmunoassay; assay type: cell-based; procedure, shortened: as §1
Aorta [6] = assay: Vasorelaxation activity against KCl-induced contraction in isolated Wistar rat thoracic endothelium-denulated aortic rings; assay type: functional, tissue-based
Procedure, shortened: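 Endothelium-denuded thoracic aortic rings from male Wistar rats (250−350 g); denudation confirmed by <10% relaxation to 10 μM ACh. Rings precontracted with 30 mM KCl; compound added at 3-fold increasing concentrations, 1 nM to 10 μM. Isometric tension recorded. Emax given as % of KCl tone; pIC50 derived. Mean ± standard error of 6−10 experiments; repeated with 1 μM ODQ.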

Aorta [7] = assay: Vasorelaxation activity against KCl-induced contraction in isolated Wistar rat thoracic endothelium-denulated aortic rings in the presence of guanylate cyclase inhibitor ODQ; assay type: functional, tissue-based
Procedure, shortened: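 Thoracic aortic rings from male Wistar rats (250–350 g), endothelium removed by rubbing; rings relaxing ≥10% to ACh 10 μM on KCl 30 mM tone were discarded. ODQ 1 μM was incubated, then rings were contracted with KCl 30 mM and given 3-fold increasing concentrations of 1 nM–10 μM.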

Rattus norvegicus [8] = assay: Antiinflammatory activity against carrageenan-induced edema in Sprague-Dawley rat assessed as right hind paw volume at 20 mg/kg, po administered 4 hrs post challenge measured after 60 mins; assay type: functional
Procedure, shortened: (§2)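 Rats received intraplantar carrageenan. Right hind paw volume was measured 4 h after the carrageenan injection and compared with saline/carrageenan-treated controls. Oral dosing in CMC vehicle; volume recorded at 60 min after treatment.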

Rattus norvegicus [9] = assay: Antiinflammatory activity against carrageenan-induced edema in Sprague-Dawley rat assessed as right hind paw volume at 40 mg/kg, po administered 4 hrs post challenge measured after 60 mins; assay type: functional; procedure, shortened: as §2
[10] = target: T1, Prostaglandin G/H synthase 1 (Mus musculus); assay: Inhibition of COX-1-mediated PGE2 production in arachidonic acid-stimulated mouse J774 cells at 0.1 uM incubated for 15 mins prior to arachidonic acid-challenge by radioimmunoassay; assay type: cell-based; procedure, shortened: as §1
Mus musculus = assay: Analgesic activity in Swiss albino mouse abdominal constriction model assessed as reduction in acetic acid-induced writhing response for 10 mins at 20 to 40 mg/kg, po administered 30 mins prior to acetic acid-challenge measured after 5 mins relative to vehicle-treated control; assay type: functional, organism-based; conditions: Abdomen
Procedure, shortened: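 Male Swiss albino mice (23−25 g); 0.6% acetic acid (10 mL/kg) injected ip. Stretching movements counted for 10 min, starting 5 min after administration. Oral doses in carboxymethylcellulose (CMC) vehicle, compared with vehicle-treated mice.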

Rattus norvegicus [11] = assay: Antiinflammatory activity against carrageenan-induced paw edema in Sprague-Dawley rat assessed as paw weight at 20 mg/kg, po administered 4 hrs post challenge measured after 30 mins (reference value: 62.5+/-3.1 g); assay type: functional
Rattus norvegicus [12] = assay: Antiinflammatory activity against carrageenan-induced paw edema in Sprague-Dawley rat assessed as paw weight at 20 mg/kg, po administered 4 hrs post challenge measured after 60 mins (reference value: 62.5+/-3.1 g); assay type: functional
Rattus norvegicus [13] = assay: Antiinflammatory activity against carrageenan-induced paw edema in Sprague-Dawley rat assessed as paw weight at 20 mg/kg, po administered 4 hrs post challenge measured after 120 mins (reference value: 62.5+/-3.1 g); assay type: functional
Rattus norvegicus [14] = assay: Antiinflammatory activity against carrageenan-induced paw edema in Sprague-Dawley rat assessed as paw weight at 40 mg/kg, po administered 4 hrs post challenge measured after 30 mins (reference value: 63.2+/-3.3 g); assay type: functional
Rattus norvegicus [15] = assay: Antiinflammatory activity against carrageenan-induced paw edema in Sprague-Dawley rat assessed as paw weight at 40 mg/kg, po administered 4 hrs post challenge measured after 60 mins (reference value: 63.2+/-3.3 g); assay type: functional
Rattus norvegicus [16] = assay: Antiinflammatory activity against carrageenan-induced paw edema in Sprague-Dawley rat assessed as paw weight at 40 mg/kg, po administered 4 hrs post challenge measured after 120 mins (reference value: 63.2+/-3.3 g); assay type: functional

inhibition [1]	IC50 [2]	SMILES	Ratio IC50 (J774)	IC50 [3]	IC50 (Aorta [6])	Activity (Aorta [7])	Emax (Aorta [6])	also measured
27%	> 10 µM	COc1ccc(-n2c(-c3ccc(S(C)(=O)=O)cc3)cc(CC(=O)OCCCO)c2C)cc1	> 14.3					
22%	> 10 µM	Cc1c(CC(=O)OCCO)cc(-c2ccc(S(C)(=O)=O)cc2)n1-c1ccccc1	> 104	0.096 µM				
	> 10 µM	Cc1c(CC(=O)O)cc(-c2ccc(S(C)(=O)=O)cc2)n1-c1ccc(F)cc1	> 20	0.5 µM				
5%	> 10 µM	COc1ccc(-n2c(-c3ccc(S(C)(=O)=O)cc3)cc(CC(=O)OCCO)c2C)cc1	> 9.1					
45%	> 10 µM	CSc1ccc(-n2c(-c3ccc(S(C)(=O)=O)cc3)cc(CC(=O)O)c2C)cc1	> 769	0.013 µM				
62%	3.18 µM	CSc1ccc(-n2c(-c3ccc(S(C)(=O)=O)cc3)cc(CC(=O)OCCO)c2C)cc1	37.4					inhibition [10]: 11%; inhibition [5]: 40%
21%	> 10 µM	Cc1c(CC(=O)OCCO)cc(-c2ccc(S(C)(=O)=O)cc2)n1-c1ccc(F)cc1	> 256	0.039 µM				
36%	> 10 µM	CSc1ccc(-n2c(-c3ccc(S(C)(=O)=O)cc3)cc(CC(=O)OCCCO)c2C)cc1	> 38.5					
0%	> 10 µM	Cc1c(CC(=O)OCCCO)cc(-c2ccc(S(C)(=O)=O)cc2)n1-c1ccc(F)cc1	> 179	0.056 µM				

Second part, the molecule before the results:

SMILES	inhibition [1]	IC50 [2]	Ratio IC50 (J774)	IC50 [3]	IC50 (Aorta [6])	Activity (Aorta [7])	Emax (Aorta [6])	also measured
COc1ccc(-n2c(-c3ccc(S(C)(=O)=O)cc3)cc(CC(=O)OCCCO[N+](=O)[O-])c2C)cc1		> 10 µM	> 4170	0.0024 µM	> 10 µM	inactive		inhibition [4]: 39%; inhibition [5]: 0%
Cc1c(CC(=O)OCCCO[N+](=O)[O-])cc(-c2ccc(S(C)(=O)=O)cc2)n1-c1ccccc1	27%	> 10 µM	> 238	0.042 µM	> 10 µM	inactive	44%	
Cc1c(CC(=O)OCCCO[N+](=O)[O-])cc(-c2ccc(S(C)(=O)=O)cc2)n1-c1ccc(F)cc1	28%	> 10 µM	> 269	0.0372 µM	> 10 µM	inactive	41%	
Cc1c(CC(=O)OCCCO[N+](=O)[O-])cc(-c2ccc(S(C)(=O)=O)cc2)n1-c1cccc(F)c1	75%	1.1 µM	151	0.0073 µM	> 10 µM	inactive	39%	Activity (Rattus norvegicus [8]): 2.05 mL; Activity (Rattus norvegicus [9]): 1.96 mL; inhibition [10]: 20%; inhibition [5]: 50%; Activity (Mus musculus): inactive; Activity (Rattus norvegicus [11]): 43.2 g; Activity (Rattus norvegicus [12]): 45.1 g; Activity (Rattus norvegicus [13]): 40.7 g; Activity (Rattus norvegicus [14]): 45.5 g; Activity (Rattus norvegicus [15]): 44.9 g; Activity (Rattus norvegicus [16]): 36.8 g
Cc1c(CC(=O)OCCO[N+](=O)[O-])cc(-c2ccc(S(C)(=O)=O)cc2)n1-c1ccccc1	19%	> 10 µM	> 233		1.74 µM	inactive	65%	
CSc1ccc(-n2c(-c3ccc(S(C)(=O)=O)cc3)cc(CC(=O)OCCO[N+](=O)[O-])c2C)cc1	0%	> 10 µM	> 588	0.017 µM	0.457 µM	inactive	65%	
COc1ccc(-n2c(-c3ccc(S(C)(=O)=O)cc3)cc(CC(=O)OCCO[N+](=O)[O-])c2C)cc1	55%	6.4 µM	37.6		0.178 µM	inactive		inhibition [10]: 12%; inhibition [5]: 30%
CSc1ccc(-n2c(-c3ccc(S(C)(=O)=O)cc3)cc(CC(=O)OCCCO[N+](=O)[O-])c2C)cc1	0%	> 10 µM	> 370		> 10 µM	inactive		
O=[N+]([O-])OCC(CO[N+](=O)[O-])O[N+](=O)[O-] [NITROGLYCERIN]					0.126 µM		73%	
Cc1c(CC(=O)O)cc(-c2ccc(S(C)(=O)=O)cc2)n1-c1ccccc1	0%	> 10 µM	> 10					
Cc1c(CC(=O)OCCO[N+](=O)[O-])cc(-c2ccc(S(C)(=O)=O)cc2)n1-c1ccc(F)cc1	0%	> 10 µM	> 345	0.029 µM	3.39 µM	inactive		
